CAL PDZ FP-1 – inhibitors of human CAL PDZ peptide binding; 330,000 tested, 0.02% active; purified CAL PDZ, TMR-peptide fluorescence polarization, 1 h; inhibition, % at 20 µM; Q9HD26;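 active means highest replicate inhibition of at least 40%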;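 further: plate controls were DMSO neutral control wells for no effect and unlabeled competitor peptide control wells for full effect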
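Control set: unlabelled peptide and DMSO controls / Material: purified CerCALP PDZ construct / Timing: 1 h incubation at room temperature before polarization reading / Doses: 20 µM, one dose / Detection: fluorescence polarization (mP)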
CAL PDZ FP-2 – blocks peptide binding to the human CAL PDZ domain | purified CAL PDZ, TMR-peptide fluorescence polarization, 1 h | inhibition, % at 24.9 µM | 300,000 tested, 0.92% active | AID 602252;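 active means mean inhibition of at least 30% with at least half of replicates also reaching 30%; inconclusive means no clear call, values can overlap the other calls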;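 further: 0% = DMSO neutral control and 100% = excess unlabeled competitor peptide PRC23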
ERAP1 inh – blocks human ERAP1 aminopeptidase activity; Q9NZ08; recombinant ERAP1, Leu-AMC fluorescence, 60 min; inhibition, % at 10.7 µM; 340,000 tested, 0.15% active;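 active means mean replicate inhibition of at least 30%, or all replicates individually reaching that 30% level; inactive means mean below 30% and not every replicate reaching it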;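 further: 0% = neutral control wells and 100% = L-leucinethiol positive control wells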
Target sequence (Q9NZ08 whole entry, looked up): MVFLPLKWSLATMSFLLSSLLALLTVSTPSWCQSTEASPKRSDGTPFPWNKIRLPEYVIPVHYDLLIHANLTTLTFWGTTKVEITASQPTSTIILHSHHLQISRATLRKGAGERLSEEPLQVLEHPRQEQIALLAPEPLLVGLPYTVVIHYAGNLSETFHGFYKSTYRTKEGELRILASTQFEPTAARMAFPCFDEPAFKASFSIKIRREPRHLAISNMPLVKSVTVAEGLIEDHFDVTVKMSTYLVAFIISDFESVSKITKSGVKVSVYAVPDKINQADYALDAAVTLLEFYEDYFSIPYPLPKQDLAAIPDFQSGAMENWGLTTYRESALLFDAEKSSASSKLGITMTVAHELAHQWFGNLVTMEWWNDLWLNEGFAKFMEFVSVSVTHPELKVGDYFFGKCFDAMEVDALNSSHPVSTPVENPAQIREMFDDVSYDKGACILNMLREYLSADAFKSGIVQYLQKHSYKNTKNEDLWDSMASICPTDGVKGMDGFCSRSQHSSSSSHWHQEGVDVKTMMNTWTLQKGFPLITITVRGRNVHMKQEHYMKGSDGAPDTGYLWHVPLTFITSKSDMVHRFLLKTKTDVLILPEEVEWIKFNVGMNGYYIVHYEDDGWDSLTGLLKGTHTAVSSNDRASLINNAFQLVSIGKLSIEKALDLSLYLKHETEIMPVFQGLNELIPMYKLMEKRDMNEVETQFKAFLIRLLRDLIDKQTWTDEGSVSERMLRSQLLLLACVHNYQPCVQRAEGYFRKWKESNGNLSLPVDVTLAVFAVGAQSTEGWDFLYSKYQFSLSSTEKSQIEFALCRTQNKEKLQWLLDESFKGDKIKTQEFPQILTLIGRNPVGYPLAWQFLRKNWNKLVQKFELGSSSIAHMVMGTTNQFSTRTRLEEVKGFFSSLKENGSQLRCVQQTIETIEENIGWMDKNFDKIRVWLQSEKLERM
S100A4 inh HTS – inhibitors of human S100A4 binding to myosin IIA peptide. S100A4/TAMRA-MyoIIA peptide fluorescence polarization. inhibition, % at 10.7 µM. 360,000 tested, 0.14% active. AID 652163;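 active means mean inhibition of at least 70% across replicates, with every replicate also reaching that level; inconclusive means mean inhibition reaches 70% but some replicates fall short; inactive means mean inhibition below 70%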
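Material: S100A4 monomer protein / Buffer or medium: 50 mM HEPES pH 7.2, 10 mM CaCl2, 100 mM KCl / Times: 5 min incubation before reading / Benchmarks: neutral control DMSO, positive control TFP / Reagent: labelled myosin peptide probe, 5 nM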
DENV2 CPE rescue – inhibitors of DENV2 cytopathic effect; CPE inhibition, % at 9.99 µM; 350,000 tested, 1.7% active; DENV2-infected cells, cytopathic effect rescue, plate reader; AID 651640; in the data active means CPE inhibition above about 20%, passing the limit was not always enough; inconclusive means no clear call, values can overlap the other calls; tested in BHK-21 cells;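 further: 0% = median of neutral control wells and 100% = median of positive control wells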
SIRT5 inh – blocks human SIRT5 desuccinylation of peptide | Q9NXA8 | Purified SirT5, succinyl-peptide AMC, trypsin-coupled fluorescence | inhibition, % at 15 µM | 330,000 tested, 1.1% active | AID 652115; in the data active means inhibition above about 15%; inconclusive means no clear call, values can overlap the other calls
An asterisk follows results filed as active; ? = inconclusive; nt = not tested or not shown. This is a sample that favours compounds with a hit; in the whole collection about 2.9% have one here.

SMILES | CAL PDZ FP-1 | CAL PDZ FP-2 | ERAP1 inh | S100A4 inh HTS | DENV2 CPE rescue | SIRT5 inh
COc1cc(S(=O)(=O)NCc2ccncc2)c(OC)cc1C | -2 | 7 | -1 | 23 | -6 | -5
CC(=O)NS(=O)(=O)c1ccc(N2C(=O)c3ccccc3C2=O)cc1 | 0 | -3 | -4 | 6 | 1 | 15*
Cc1cccc(C)c1NC(=S)N(CCc1ccncc1)C(C)C | -2 | 4 | -1 | 0 | 1 | 16*
COc1cc(/C=C/C(=O)NC(=O)c2ccccc2O)ccc1OC(C)=O | -1 | -2 | nt | -5 | 73* | nt
C=CCn1c(SCC(=O)N2CC(C)OC(C)C2)nnc1-c1ccncc1 (centres undefined) | 1 | -5 | 49* | 0 | 7 | -6
Cc1nc(S(=O)(=O)N(C)Cc2ccccc2)c(C#N)c(C)c1Cl | -3 | -2 | -1 | -2 | nt | 17*
COc1ccc(NC(=O)N(C)C[C@@H]2Oc3ccc(NC(=O)Nc4ccccc4)cc3CC(=O)N([C@@H](C)CO)C[C@@H]2C)cc1 | nt | nt | 0 | -2 | 25* | 2
Cc1ccc(F)cc1S(=O)(=O)N[C@H]1CCN(Cc2ccc(OC(C)C)cc2)C1 | nt | nt | -2 | 0 | 29* | -2
C=CCn1c(SCC(=O)c2ccc(O)c(O)c2)nnc1-c1ccc(C)cc1 | -3 | 1 | 5 | 4 | -11 | 44*
Cc1nc(CCNC(=O)CC2C(=O)NCCN2CC(C)(C)C)nc2c1CCC2 (centres undefined) | -1 | 0 | -3 | 4 | 13 | -2
C[C@@H]1CN([C@@H](C)CO)C(=O)c2cc(NC(=O)CCN3CCOCC3)ccc2O[C@H]1CN(C)Cc1ccc(C(F)(F)F)cc1 | nt | nt | -4 | -2 | -2 | 26*
CC(C)NC(=O)N(C)C[C@@H]1OCCCC[C@H](C)Oc2ccc(NC(=O)c3ccccc3)cc2C(=O)N([C@H](C)CO)C[C@H]1C | nt | nt | -2 | -5 | 0 | 7
O=C(C[C@H]1CC[C@H]2[C@@H](COC[C@H](O)CN2Cc2cc(F)cc(F)c2)O1)NC1CCCC1 | nt | nt | -3 | 8 | -2 | 5
COC(=O)c1ccc(C2=NOC(C)(c3sc(-c4ccc(Cl)cc4)nc3C)C2)cc1 (centres undefined) | -1 | 0 | -3 | 0 | 4 | -3
COc1cc(/C=C2/SC(=S)N(CC(=O)O)C2=O)ccc1OC(=O)c1ccco1 | -1 | -6 | 56* | -5 | 0 | 4
COCCSc1nnc(NC(=O)c2ccc(OC)c([N+](=O)[O-])c2)s1 | 1 | 53* | -1 | -1 | 1 | -2
CCN(CC)CCCNC(=O)c1cc(Cl)c(NC(=O)C2=C(C)OCCS2)cc1OC | -1 | -4 | 1 | -8 | -8 | 3
COc1ccc(-c2ccc3c(c2)[C@H]2[C@H](CCN2S(=O)(=O)c2ccc(OC)cc2)[C@H](CO)N3)cc1 | nt | nt | nt | nt | 54* | nt
O=C(N/N=C/c1ccc(O)cc1O)NC12CC3CC(CC(C3)C1)C2 | 0 | -3 | 0 | -2 | 50* | 1
Cc1ccc(S(=O)(=O)N(C)C[C@H]2OCCCC[C@H](C)Oc3ccc(NS(=O)(=O)c4ccccc4)cc3C(=O)N([C@@H](C)CO)C[C@H]2C)cc1 | nt | nt | 5 | -15 | 0 | 23*
O=C(O)[C@H]1CCCC[C@H]1C(=O)Nc1ccc(S(=O)(=O)N2CCCCC2)cc1 | -2 | 0 | -3 | -10 | -2 | -3
CN(C)C(=O)C[C@H]1C[C@@H]2c3cc(NS(=O)(=O)c4ccccc4)ccc3O[C@@H]2[C@H](CO)O1 | nt | nt | 0 | -1 | 1 | -4
O=C(Nc1ccccc1F)N1C[C@@H]2[C@H](c3ccccc31)[C@@H](CO)N2C(=O)c1ccccn1 | nt | nt | 3 | 67 | 10 | 3
